{"data": "Experimental data of several laboratories", "organism": "Leishmania major", "effect on": "parasite growth", "setting": "promastigote", "note": "Compare with care: the assays were run in different laboratories."}
{"SMILES": "Cc1nc2ccc(Cl)cn2c1C(=O)N1CCN(Cc2cn(-c3cccc(Cl)c3)nn2)CC1", "method": "resazurin", "time": "72 h", "quantity": "IC50", "value": "47.1 µM"}
{"SMILES": "O=S(=O)(c1ccc(-c2ccc3ncnc(Nc4ccc(OCc5ccccc5)c(Cl)c4)c3c2)cc1)N1CCOCC1", "method": "resazurin", "quantity": "EC50", "value": "0.47 µM"}
{"SMILES": "C[C@@H]1[C@H](O)[C@@H](C)/C=C/C=C/C=C/C=C/C=C/C=C/C=C/[C@H](O[C@@H]2O[C@H](C)[C@@H](O)[C@H](N)[C@@H]2O)C[C@@H]2O[C@](O)(C[C@@H](O)C[C@@H](O)[C@H](O)CC[C@@H](O)C[C@@H](O)CC(=O)O[C@H]1C)C[C@H](O)[C@H]2C(=O)O", "time": "48 h", "quantity": "IC50", "value": "3.68 µM"}
{"SMILES": "CCCCCCCCCc1cn(CCN2CCN(C(=O)c3c(C)nc4ccc(Cl)cn34)CC2)nn1", "method": "resazurin", "time": "72 h", "quantity": "IC50", "value": "62 µM"}
{"SMILES": "CC(=O)Oc1ccc(-c2oc3cc(OC(C)=O)cc(O)c3c(=O)c2OC(C)=O)cc1", "time": "48 h", "quantity": "IC50", "value": "14.9 µM"}
{"SMILES": "CC1(C)OB(CC2c3ccccc3C(=O)N2C2CCCCC2)OC1(C)C (stereo not drawn)", "quantity": "IC50", "value": "11.5 µM"}
{"SMILES": "CCCc1cn(CCN2CCN(C(=O)c3c(C)nc4ccc(Cl)cn34)CC2)nn1", "method": "resazurin", "time": "72 h", "quantity": "IC50", "value": "475 µM"}
{"SMILES": "C[C@@H]1[C@H](O)[C@@H](C)/C=C/C=C/C=C/C=C/C=C/C=C/C=C/[C@H](O[C@@H]2O[C@H](C)[C@@H](O)[C@H](N)[C@@H]2O)C[C@@H]2O[C@](O)(C[C@@H](O)C[C@@H](O)[C@H](O)CC[C@@H](O)C[C@@H](O)CC(=O)O[C@H]1C)C[C@H](O)[C@H]2C(=O)O", "time": "24 h", "quantity": "IC50", "value": "0.243 µM"}
{"SMILES": "C[C@@H]1[C@H](O)[C@@H](C)/C=C/C=C/C=C/C=C/C=C/C=C/C=C/[C@H](O[C@@H]2O[C@H](C)[C@@H](O)[C@H](N)[C@@H]2O)C[C@@H]2O[C@](O)(C[C@@H](O)C[C@@H](O)[C@H](O)CC[C@@H](O)C[C@@H](O)CC(=O)O[C@H]1C)C[C@H](O)[C@H]2C(=O)O", "quantity": "IC50", "value": "0.83 µM"}
